SMILES strings stand for the structures. Converted amounts (≈) assume the structure as drawn.

In series [1] the target is Metabotropic glutamate receptor 1 (Homo sapiens, UniProt Q13255). The experiment in a line: Antagonist activity at human mGluR1 receptor expressed in […] cells assessed as inhibition of glutamate-induced calcium flux by FLIPR assay. The format is functional, cell-based. In outline:
(§1)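 1321N1 cells transfected with human mGluR1 or human mGluR5 and co-expressing rat GLAST were used in a FLIPR calcium influx assay. Calcium flux was induced by 10 μM glutamate. IC50 is the concentration blocking 50% of that flux, given as the mean ± SEM of at least three determinations.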

Series [2] concerns the target Metabotropic glutamate receptor 5 (Homo sapiens, UniProt P41594). In words: Antagonist activity at human mGluR5 receptor expressed in […] cells assessed as inhibition of glutamate-induced calcium flux by FLIPR assay. The class given is functional, cell-based. In outline: as §1
A general note: Calcium flux is commonly read through the fluorescence of an indicator in the cells.

Series [3] in a line: Aqueous solubility of the compound. As to conditions: buffer. The format is physicochemical.
Series [4] is described as follows: Metabolic stability assessed as intrinsic clearance in rat liver microsomes. The class given is ADME, Microsome. In outline:
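Intrinsic clearance was measured in rat liver microsomes and reported as scaled intrinsic clearance.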
(In general: Microsomes from liver hold many membrane-bound enzymes, among them those of drug oxidation.)

Series [5] in a line: Permeability of the compound. The format is ADME. As to conditions: not told; read-out: permeability. In outline: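 Passive membrane permeability was measured and reported in ×10^-6 cm/s.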
The nature of series [6]: AUC in Sprague-Dawley rat at 1 mg/kg, iv. Also on record: dose 1 mg/kg, route intravenous. The format is ADME, organism-based. To be noted: plasma.
Series [7] has as its system Rattus norvegicus. The experiment in a line: (§2) AUC in Sprague-Dawley rat at 1 mg/kg, ip. The format is ADME, organism-based, Plasma. Set-up: dose 1 mg/kg, route intraperitoneal. To be noted: in vivo.
A short description of series [8]: AUC in Sprague-Dawley rat at 1 mg/kg, po. The class given is ADME, organism-based. Set-up: dose 1 mg/kg, route oral. To be noted: plasma.
The nature of series [9]: Volume of distribution at terminal phase in Sprague-Dawley rat at 1 mg/kg, iv. The class given is ADME, organism-based. Also on record: dose 1 mg/kg, route intravenous. As to conditions: in vivo, read-out: Vbeta.
Series [10] has as its system Rattus norvegicus. The experiment in a line: Clearance in Sprague-Dawley rat at 1 mg/kg, iv. The class given is ADME, organism-based. To be noted: in vivo. Set-up: dose 1 mg/kg, route intravenous.
Series [11] concerns Rattus norvegicus. The experiment in a line: (§3) Cmax in Sprague-Dawley rat at 1 mg/kg, ip. The class given is ADME, organism-based. Set-up: dose 1 mg/kg, route intraperitoneal. To be noted: in vivo.
Series [12] is described as follows: Cmax in Sprague-Dawley rat at 1 mg/kg, po. The class given is ADME, organism-based. Also on record: dose 1 mg/kg, route oral. To be noted: in vivo.
Series [13] deals with Rattus norvegicus. In words: (§4) Tmax in Sprague-Dawley rat at 1 mg/kg, ip. The format is ADME, organism-based. Set-up: dose 1 mg/kg, route intraperitoneal. To be noted: in vivo.
Series [14] in a line: Tmax in Sprague-Dawley rat at 1 mg/kg, po. Set-up: dose 1 mg/kg, route oral. The format is ADME, organism-based. To be noted: in vivo.
Series [15] is described as follows: Half life in Sprague-Dawley rat at 1 mg/kg, iv. The format is ADME, organism-based. Set-up: dose 1 mg/kg, route intravenous. As to conditions: in vivo.
In series [16] the test system is Rattus norvegicus. The experiment in a line: (§5) Half life in Sprague-Dawley rat at 1 mg/kg, ip. To be noted: in vivo. Also on record: dose 1 mg/kg, route intraperitoneal. The class given is ADME, organism-based.
Series [17] can be described thus: Half life in Sprague-Dawley rat at 1 mg/kg, po. The class given is ADME, organism-based. Also on record: dose 1 mg/kg, route oral. To be noted: in vivo.
Series [18] in a line: Bioavailability in Sprague-Dawley rat at 1 mg/kg, ip. The class given is ADME, organism-based. As to conditions: in vivo.
The nature of series [19]: Oral bioavailability in Sprague-Dawley rat at 1 mg/kg. The format is ADME, organism-based. As to conditions: in vivo.
The nature of series [20]: as §2. The format is ADME, organism-based, Plasma. Set-up: dose 1 mg/kg, route intraperitoneal. To be noted: Sprague-Dawley, plasma.
Series [21] is described as follows: as §3. The format is ADME, organism-based. Also on record: dose 1 mg/kg, route intraperitoneal. As to conditions: Sprague-Dawley, in vivo.
The nature of series [22]: as §4. The class given is ADME, organism-based. Set-up: dose 1 mg/kg, route intraperitoneal. As to conditions: Sprague-Dawley, in vivo.
Series [23] is described as follows: as §5. The format is ADME, organism-based. Also on record: dose 1 mg/kg, route intraperitoneal. To be noted: Sprague-Dawley, in vivo.

Metabotropic glutamate receptor 5, sequence (P41594 whole entry): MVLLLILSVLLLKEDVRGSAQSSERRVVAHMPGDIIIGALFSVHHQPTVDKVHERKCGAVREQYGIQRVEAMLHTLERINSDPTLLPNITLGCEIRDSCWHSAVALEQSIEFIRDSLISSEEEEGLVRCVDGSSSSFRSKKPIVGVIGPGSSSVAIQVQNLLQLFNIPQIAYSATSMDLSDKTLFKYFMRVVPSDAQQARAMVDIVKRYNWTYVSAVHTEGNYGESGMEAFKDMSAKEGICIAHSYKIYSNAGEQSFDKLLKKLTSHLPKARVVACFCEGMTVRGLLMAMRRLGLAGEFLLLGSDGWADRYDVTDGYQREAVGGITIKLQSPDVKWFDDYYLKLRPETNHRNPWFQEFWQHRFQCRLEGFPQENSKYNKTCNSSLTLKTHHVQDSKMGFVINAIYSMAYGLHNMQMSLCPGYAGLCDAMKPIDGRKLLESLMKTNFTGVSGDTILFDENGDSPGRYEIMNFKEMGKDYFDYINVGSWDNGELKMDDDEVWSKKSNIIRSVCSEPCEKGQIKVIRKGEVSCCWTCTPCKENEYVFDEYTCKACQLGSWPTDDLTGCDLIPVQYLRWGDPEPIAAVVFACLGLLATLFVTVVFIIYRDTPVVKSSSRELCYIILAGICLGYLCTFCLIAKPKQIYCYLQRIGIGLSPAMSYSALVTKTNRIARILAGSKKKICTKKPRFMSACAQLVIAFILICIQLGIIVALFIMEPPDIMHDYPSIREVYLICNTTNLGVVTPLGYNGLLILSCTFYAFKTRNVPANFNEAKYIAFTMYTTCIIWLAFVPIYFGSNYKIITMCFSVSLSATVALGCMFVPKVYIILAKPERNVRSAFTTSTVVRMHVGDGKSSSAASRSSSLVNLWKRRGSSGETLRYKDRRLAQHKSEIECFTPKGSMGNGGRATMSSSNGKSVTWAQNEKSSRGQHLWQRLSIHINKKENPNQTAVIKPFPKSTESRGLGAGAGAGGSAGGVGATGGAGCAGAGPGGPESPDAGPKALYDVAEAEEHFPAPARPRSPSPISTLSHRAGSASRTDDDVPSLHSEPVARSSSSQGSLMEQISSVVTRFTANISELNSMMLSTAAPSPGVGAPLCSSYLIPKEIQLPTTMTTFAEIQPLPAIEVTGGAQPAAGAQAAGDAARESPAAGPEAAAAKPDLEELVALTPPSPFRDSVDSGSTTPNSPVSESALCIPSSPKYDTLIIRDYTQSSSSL
Metabotropic glutamate receptor 1, sequence (Q13255 whole entry): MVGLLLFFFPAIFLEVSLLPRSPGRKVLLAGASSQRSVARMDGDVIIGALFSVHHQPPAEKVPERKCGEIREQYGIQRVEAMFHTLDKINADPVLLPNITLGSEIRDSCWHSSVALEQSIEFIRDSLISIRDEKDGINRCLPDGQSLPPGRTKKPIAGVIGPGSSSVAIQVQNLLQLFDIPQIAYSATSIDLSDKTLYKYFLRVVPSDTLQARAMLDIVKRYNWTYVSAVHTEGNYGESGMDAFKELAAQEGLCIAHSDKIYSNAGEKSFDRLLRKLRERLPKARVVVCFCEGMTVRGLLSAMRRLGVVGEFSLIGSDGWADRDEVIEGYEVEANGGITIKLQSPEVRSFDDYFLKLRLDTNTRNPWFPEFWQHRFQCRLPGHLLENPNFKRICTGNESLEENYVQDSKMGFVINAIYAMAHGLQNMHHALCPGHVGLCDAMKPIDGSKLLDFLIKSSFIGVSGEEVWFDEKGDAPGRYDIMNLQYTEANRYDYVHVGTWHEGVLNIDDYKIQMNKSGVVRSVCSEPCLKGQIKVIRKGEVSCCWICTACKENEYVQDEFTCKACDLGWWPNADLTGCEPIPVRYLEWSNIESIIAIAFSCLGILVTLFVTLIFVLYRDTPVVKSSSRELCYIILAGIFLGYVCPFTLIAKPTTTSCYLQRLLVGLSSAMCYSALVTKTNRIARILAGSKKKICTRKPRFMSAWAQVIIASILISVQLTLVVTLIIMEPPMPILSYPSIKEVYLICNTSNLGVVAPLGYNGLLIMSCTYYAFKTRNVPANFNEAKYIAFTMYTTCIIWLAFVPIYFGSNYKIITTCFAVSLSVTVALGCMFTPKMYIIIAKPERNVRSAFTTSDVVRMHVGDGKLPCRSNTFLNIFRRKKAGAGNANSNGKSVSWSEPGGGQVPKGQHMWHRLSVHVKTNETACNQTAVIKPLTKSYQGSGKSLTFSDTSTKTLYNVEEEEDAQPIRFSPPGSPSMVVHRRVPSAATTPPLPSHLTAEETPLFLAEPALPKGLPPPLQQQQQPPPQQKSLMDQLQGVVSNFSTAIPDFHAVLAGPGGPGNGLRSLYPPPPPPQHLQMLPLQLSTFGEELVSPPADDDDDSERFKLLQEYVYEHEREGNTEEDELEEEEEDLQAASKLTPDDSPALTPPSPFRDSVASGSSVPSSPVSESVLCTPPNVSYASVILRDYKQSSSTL

Regarding `Cc1nc2c(cnn2-c2ccc(S(N)(=O)=O)cc2)c(=O)n1-c1ccc(Cl)cc1`, the IC50 is 1410 nM in series [1] and more than 100000 nM in [2].

Take `Cc1nc2c(cnn2-c2ccccn2)c(=O)n1-c1ccc(Cl)cc1`: the IC50 in [1] and in series [2] was more than 100000 nM in each case.

Turning to `Cc1nc2c(cnn2-c2ccccc2)c(=O)n1N1CCCCCC1`, the IC50 in [1] came to 240 nM; in [2], 3600 nM.

Turning to `Cc1nc2c(cnn2CC2CCCCC2)c(=O)n1-c1ccc(Cl)cc1`, the 50% inhibitory concentration (IC50) in [1] and in series [2] was more than 100000 nM each time.

In the case of `Cc1ccccc1-n1ncc2c(=O)n(-c3ccc(Cl)cc3)c(C)nc21`, the IC50 in series [1] was 350 nM; in series [2], 9500 nM.

As to `Cc1nc2c(cnn2-c2ccccc2)c(=O)n1-c1ccc(Cl)c(F)c1`, the IC50 was 800 nM in series [1] and more than 100000 nM in series [2]. In series [3], this compound yielded a solubility of 18 µM (≈ 6.39 µg/mL). Besides, the CLint scaled in series [4] is 183 mL/min/kg.

In the case of `Cc1nc2c(cnn2-c2ccccc2)c(=O)n1C1CCCCCC1`, the IC50 in [1] amounted to 760 nM.

Consider `Cc1nc2c(cnn2-c2cncnc2)c(=O)n1-c1ccc(Cl)cc1`, for which the IC50 was 9800 nM in series [1] and more than 100000 nM in [2].

As to `Cc1nc2c(cnn2-c2ccccc2)c(=O)n1-c1ccc(Cl)cc1`, the 50% inhibitory concentration (IC50) in series [1] was determined as 242 nM; in series [2] it was 9600 nM. The compound further yielded a solubility in [3] of 18 µM (≈ 6.06 µg/mL). The CLint scaled in series [4] is 117 mL/min/kg. The Papp in [5] came out at 29.6 ×10⁻⁶ cm/s.

On to `Cc1nc2c(cnn2-c2ccccc2)c(=O)n1N1CCCCC1`, for which the figures for the IC50 in [1] and in series [2] were 91 nM and 2800 nM, respectively. This compound returned a solubility in [3] of 19 µM (≈ 5.88 µg/mL). Also, the CLint scaled in series [4] is 1800 mL/min/kg. Further, in series [5], the Papp is 5.49 ×10⁻⁶ cm/s.

As for `Cc1nc2c(cnn2-c2ccccc2)c(=O)n1-c1ccc(Br)cc1`, the IC50 is 78 nM in [1] and more than 100000 nM in series [2]. In addition, the concentration in solution in [3] (solubility) was 14 µM (≈ 5.34 µg/mL). In addition, in [4], the CLint scaled was 115 mL/min/kg. Moreover, the Papp in series [5] came out at 19.4 ×10⁻⁶ cm/s. Further, the AUC in series [6] was 1280 ng·h/mL; in series [7], 389 ng·h/mL; in series [8], 100 ng·h/mL. Further, the Vd in series [9] worked out at 3.1 L/kg. Besides, the clearance in series [10] came out at 13.3 mL/min/kg. Also, the results for the Cmax in series [11] and in [12] were 170 ng/mL and 30 ng/mL, respectively. The results for the Tmax in [13] and in [14] were 0.25 h and 1.3 h, respectively. Moreover, the half-life in series [15] was 2.5 h; in series [17], 1.3 h. The compound further yielded a t1/2 in series [16] of 0.25 h. Moreover, the results for the bioavailability in series [18] and in [19] were 30% and 8%, respectively.

Consider `Cc1nc2c(cnn2-c2ccccc2)c(=O)n1-c1ccc(O)cc1`, for which the half-inhibitory concentration (IC50) is 2400 nM in series [1] and more than 100000 nM in [2].

As to `Cc1nc2c(cnn2-c2ccccc2)c(=O)n1-c1ccc(OC(F)(F)F)cc1`, the IC50 in series [1] and in [2] was more than 100000 nM each time.

Consider `Cc1nc2c(cnn2-c2cccc(S(N)(=O)=O)c2)c(=O)n1-c1ccc(Cl)cc1`, for which the IC50 in series [1] was 127 nM; in series [2], more than 100000 nM. For the same compound, the solubility in series [3] amounted to 42 µM (≈ 17.5 µg/mL). Further, in [4], the CLint scaled was less than 41.7 mL/min/kg. Also, in [5], the Papp came to 17.6 ×10⁻⁶ cm/s. The AUC in series [6] amounted to 6150 ng·h/mL; in [20], 7790 ng·h/mL; in series [8] it was 6240 ng·h/mL. Further, in series [9], the Vd was determined as 0.4 L/kg. Moreover, the clearance in series [10] worked out at 3.33 mL/min/kg. Further, the peak concentration (Cmax) in series [21] turned out to be 1540 ng/mL; in [12], 2100 ng/mL. Further, the Tmax in series [22] was 1.7 h; in series [14], 1.2 h. Further, the half-life in [15] was 1.5 h; in series [23], 1.7 h; in [17], 1.2 h.

Take `Cc1nc2c(cnn2-c2ccccc2)c(=O)n1-c1ccc(S(N)(=O)=O)cc1`: the IC50 in series [1] and in [2] was more than 100000 nM in each case.

As to `Cc1nc2c(cnn2-c2ccc(Cl)cc2)c(=O)n1-c1ccc(Cl)cc1`, the IC50 in series [1] is 1100 nM; in [2] it was more than 100000 nM.

On to `Cc1nc2c(cnn2-c2cccnc2)c(=O)n1-c1ccc(Cl)cc1`, for which the IC50 in series [1] is 230 nM; in series [2], more than 100000 nM. In [3], this compound yielded a solubility of 73 µM (≈ 24.7 µg/mL). In addition, in series [4], the CLint scaled was 66.7 mL/min/kg. Besides, in [5], the Papp was determined as 21.4 ×10⁻⁶ cm/s.

`Cc1nc2c(cnn2-c2cccc(Cl)c2)c(=O)n1-c1ccc(Cl)cc1`: the IC50 in [1] was 220 nM; in series [2], more than 100000 nM. In addition, in series [3], the solubility was found to be 11 µM (≈ 4.08 µg/mL). Also, the CLint scaled in series [4] is 183 mL/min/kg. For the same compound, the Papp in series [5] was 5.6 ×10⁻⁶ cm/s.

Take `Cc1nc2c(cnn2-c2cnccn2)c(=O)n1-c1ccc(Cl)cc1`: the IC50 in [1] and in series [2] was more than 100000 nM throughout.

As for `Cc1nc2c(cnn2C2CCCCCC2)c(=O)n1-c1ccc(Cl)cc1`, the values for the concentration for half-maximal inhibition (IC50) in series [1] and in series [2] were 520 nM and more than 100000 nM, respectively.

For `Cc1cccc(-n2ncc3c(=O)n(-c4ccc(Cl)cc4)c(C)nc32)c1`, the values for the IC50 in [1] and in series [2] were 180 nM and more than 100000 nM, respectively. This compound also yielded a solubility in series [3] of 30 µM (≈ 10.5 µg/mL). Also, the CLint scaled in [4] was 400 mL/min/kg. Further, in series [5], the Papp was 13.4 ×10⁻⁶ cm/s.

On to `Cc1nc2c(cnn2-c2ccccc2)c(=O)n1-c1cccc(Cl)c1`, for which the IC50 in [1] was more than 100000 nM.

Usually IC50 stands for the concentration that inhibits the measured activity by half. One may read the solubility as how much of the substance goes into solution per volume. Read a low solubility as little dissolved substance. What is called CLint scaled is the capacity of the preparation to metabolise the compound, expressed as a volume cleared per time. What is called AUC is concentration integrated over time. High values mean more exposure, low ones less exposure. By clearance is commonly meant a measure of how efficiently the substance is removed, as volume per time. The low end stands for a low capacity for elimination, the high end for a high capacity for elimination. For orientation: Cmax means the highest concentration seen after dosing. What is called Tmax is the time at which the peak concentration occurs. Broadly, the half-life is the time in which the quantity being followed falls by half. Low values mean rapid decline, high ones slow decline. What is called bioavailability is dose-corrected exposure relative to a reference, in per cent. Low readings indicate little systemic uptake, high ones much systemic uptake.
